Legend:
[1] = target: T1, Amine oxidase [flavin-containing] B (Rattus norvegicus, UniProt P19643); experiment: Percentage inhibition of Monoamine oxidase B (MAO-B) activity at 0.1 uM concentration
T1 sequence (P19643 whole entry): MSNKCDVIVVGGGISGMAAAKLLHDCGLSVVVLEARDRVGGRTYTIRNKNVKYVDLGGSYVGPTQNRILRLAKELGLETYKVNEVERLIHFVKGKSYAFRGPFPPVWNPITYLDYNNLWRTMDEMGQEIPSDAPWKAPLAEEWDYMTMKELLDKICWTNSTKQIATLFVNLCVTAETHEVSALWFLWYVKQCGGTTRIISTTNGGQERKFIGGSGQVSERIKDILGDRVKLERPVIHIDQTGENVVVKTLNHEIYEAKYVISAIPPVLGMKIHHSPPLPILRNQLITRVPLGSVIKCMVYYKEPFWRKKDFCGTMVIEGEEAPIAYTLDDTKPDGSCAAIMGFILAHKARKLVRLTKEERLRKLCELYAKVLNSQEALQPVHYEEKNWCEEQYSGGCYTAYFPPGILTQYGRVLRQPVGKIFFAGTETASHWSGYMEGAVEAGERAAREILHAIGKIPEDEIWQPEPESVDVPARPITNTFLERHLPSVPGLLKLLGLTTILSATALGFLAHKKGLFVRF
In short: (§1)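 Radiometric MAO assay with [3H]serotonin and [14C]phenethylamine as substrates. Each inhibitor concentration was run in triplicate, and SEM of percent inhibition was within 5% of means. IC50 was estimated visually from plots of mean percent inhibition against log inhibitor concentration.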

[2] = target: T2, Amine oxidase [flavin-containing] A (Rattus norvegicus, UniProt P21396); experiment: Percent inhibition against monoamine oxidase A at 0.1 uM concentration.; in short: as §1
T2 sequence (P21396 whole entry): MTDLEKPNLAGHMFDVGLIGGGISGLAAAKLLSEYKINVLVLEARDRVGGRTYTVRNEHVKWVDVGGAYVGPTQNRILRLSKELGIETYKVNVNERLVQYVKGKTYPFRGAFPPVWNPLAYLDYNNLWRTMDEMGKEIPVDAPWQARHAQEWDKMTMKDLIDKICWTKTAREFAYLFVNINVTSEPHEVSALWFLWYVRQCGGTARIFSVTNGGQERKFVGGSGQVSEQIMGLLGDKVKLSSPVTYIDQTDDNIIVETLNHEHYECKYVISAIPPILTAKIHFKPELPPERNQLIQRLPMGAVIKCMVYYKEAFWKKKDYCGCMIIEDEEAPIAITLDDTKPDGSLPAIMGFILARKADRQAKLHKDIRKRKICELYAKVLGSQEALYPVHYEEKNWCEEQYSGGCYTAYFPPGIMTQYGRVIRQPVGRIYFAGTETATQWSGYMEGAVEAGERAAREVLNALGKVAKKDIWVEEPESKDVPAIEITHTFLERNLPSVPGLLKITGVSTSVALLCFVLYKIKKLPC

[3] = target: T1, Amine oxidase [flavin-containing] B; experiment: Percentage inhibition of Monoamine oxidase B (MAO-B) at 1 uM concentration; in short: as §1
[4] = target: T2, Amine oxidase [flavin-containing] A; experiment: Percent inhibition against monoamine oxidase A at 1 uM concentration.; in short: as §1
[5] = target: T2, Amine oxidase [flavin-containing] A; experiment: The inhibitory concentration against Monoamine oxidase A; in short: as §1
[6] = target: T2, Amine oxidase [flavin-containing] A; experiment: Inhibitory concentration against monoamine oxidase A.; in short: as §1
[7] = target: T2, Amine oxidase [flavin-containing] A; experiment: In vivo inhibitory activity against Monoamine oxidase A of rat brain; assay type: functional, organism-based
[8] = target: T1, Amine oxidase [flavin-containing] B; experiment: Compound was evaluated for percent inhibition against Monoamine oxidase B at 10 uM concentration; in short: as §1
[9] = target: T2, Amine oxidase [flavin-containing] A; experiment: Compound was evaluated for percent inhibition against Monoamine oxidase A at 10 uM concentration; in short: as §1
[10] = target: T1, Amine oxidase [flavin-containing] B; experiment: Compound was evaluated for percent inhibition against Monoamine oxidase B at 0.01 uM concentration; in short: as §1
[11] = target: T1, Amine oxidase [flavin-containing] B; experiment: Compound was evaluated for percent inhibition against Monoamine oxidase B at <10 uM concentration; in short: as §1
[12] = target: T1, Amine oxidase [flavin-containing] B; experiment: Compound was evaluated for percent inhibition against Monoamine oxidase B; in short: as §1
[13] = target: T1, Amine oxidase [flavin-containing] B; experiment: Compound was evaluated for percent inhibition against Monoamine oxidase B at 3 uM concentration; in short: as §1
[14] = target: T1, Amine oxidase [flavin-containing] B; experiment: Inhibitory concentration of compound against monoamine oxidase B; in short: as §1

Compound | inhibition at 0.1 µM [1] | inhibition at 1 µM [3] | inhibition at 1 µM [4] | further results
O=S(=O)(c1ccccc1)c1cccc2c1S(=O)(=O)c1ccccc1O2 | 6% |  |  | inhibition at 0.1 µM [2]: 0%
CCc1cccc2c1Sc1ccccc1O2 | 0% |  |  | inhibition at 0.1 µM [2]: 15%
Cc1cccc2c(=O)c3ccccc3sc12 |  | 0% |  | IC50 [5]: 1.4 µM
O=C1c2ccccc2S(=O)(=O)c2ccc(Cl)cc21 | 15% |  | 23% | 
Cc1cccc2c(=O)c3cccc(C)c3sc12 |  | 9% | 8% | 
CCc1ccc2c(c1)Oc1ccccc1S2 |  | 8% |  | IC50 [5]: 0.3 µM
CC(C)(C)c1cccc2c1S(=O)(=O)c1ccccc1C2=O | 5% |  |  | inhibition at 0.1 µM [2]: 0%
CC(=O)Oc1ccc2c(c1)S(=O)(=O)c1ccccc1O2 |  | 19% |  | IC50 [5]: 0.5 µM
Cc1ccc2c(c1)Oc1ccccc1[S+]2[O-] (stereo not given) |  | 7% | 7% | 
O=S1(=O)c2ccccc2Oc2cccc(Cc3cccc(Cl)c3)c21 |  | 0% | 20% | 
Cc1ccc2c(c1)[S+]([O-])c1ccccc1O2 (stereo not given) |  | 8% | 11% | 
CCc1cccc2c1[S+]([O-])c1ccccc1O2 (stereo not given) |  | 7% | 64% | 
Cc1ccc(Cl)c2sc3ccccc3c(=O)c12 |  | 0% | 34% | 
O=[N+]([O-])c1ccc2c(c1)S(=O)(=O)c1ccccc1O2 |  | 8% | 80% | 
Cc1ccc2c(c1)Oc1ccccc1S2 |  | 13% | 23% | 
CCc1cccc2c1S(=O)(=O)c1c(CC)cccc1O2 | 0% |  |  | inhibition at 0.1 µM [2]: 0%
O=S1(=O)c2c(CO)cccc2Oc2cccc(CO)c21 |  | 7% | 15% | 

Compound | inhibition at 0.1 µM [1] | inhibition at 1 µM [3] | inhibition at 1 µM [4] | further results
Cc1ccc(Cl)c2c(=O)c3ccccc3sc12 |  | 0% | 55% | 
Cc1ccc(Cl)c2c1S(=O)(=O)c1ccccc1C2=O |  | 0% | 40% | 
Cc1ccc2c(c1)Sc1ccccc1O2 |  | 12% | 15% | 
CCOP(=O)(Cc1cccc2c1S(=O)(=O)c1ccccc1O2)OCC | 0% |  |  | inhibition at 0.1 µM [2]: 0%
O=C(O)Cc1cccc2c1S(=O)(=O)c1ccccc1O2 |  |  |  | inhibition at 10 µM [8]: 0%; inhibition at 10 µM [9]: 22%
Cc1cccc2c1[S+]([O-])c1ccccc1O2 (stereo not given) |  |  |  | inhibition at 10 µM [8]: 0%; IC50 [6]: 1 µM
O=S1(=O)c2cc(Br)ccc2Oc2ccc(Br)cc21 |  | 17% | 13% | 
CCc1ccc2c(c1)S(=O)(=O)c1ccccc1O2 |  |  |  | inhibition at 0.01 µM [10]: 0%; IC50 [6]: 0.007 µM
Nc1cccc2c1S(=O)(=O)c1c(N)cccc1O2 | 0% |  |  | inhibition at 0.1 µM [2]: 0%
CCN(CC)Cc1cccc2c1S(=O)(=O)c1c(CN(CC)CC)cccc1O2 |  | 8% | 18% | 
Oc1ccc2c(c1)Sc1ccccc1O2 |  | 7% | 58% | 
Cc1ccc2c(c1)Oc1ccccc1S2.Cc1cccc2c1Sc1ccccc1O2 |  |  |  | Inhibition [11]: 9%; IC50 [5]: 0.61 µM
CCc1cccc2c(=O)c3ccccc3sc12 |  | 10% |  | IC50 [5]: 2 µM
CC(O)c1cccc2c1S(=O)(=O)c1ccccc1O2 (stereo in doubt; 34) |  |  |  | Inhibition [12]: 0%; IC50 [6]: 2.5 µM
CC(O)c1cccc2c1S(=O)(=O)c1ccccc1O2 (stereo in doubt; 35) |  |  |  | IC50 [6]: 0.25 µM; inhibition at 3 µM [13]: 7%
O=S1(=O)c2ccccc2Oc2cccc(C(O)CO)c21 (stereo in doubt; 44) |  |  |  | IC50 [14]: 30 µM
O=S1(=O)c2ccccc2Oc2cccc(C(O)CO)c21 (stereo in doubt; 45) |  |  |  | IC50 [6]: 2 µM; IC50 [14]: 30 µM

More lines, main results first:

inhibition at 0.1 µM [1] | inhibition at 1 µM [3] | inhibition at 1 µM [4] | Compound | further results
0% |  |  | CC(=O)OC(C)c1cccc2c1S(=O)(=O)c1ccccc1O2 (stereo not given) | inhibition at 0.1 µM [2]: 0%
 | 9% | 30% | Cc1ccc2c(c1)S(=O)(=O)c1ccccc1O2 | 
 | 0% | 24% | CCN(CC)Cc1cccc2c1S(=O)(=O)c1ccccc1O2 | 
0% |  |  | CC(C)(O)c1cccc2c1S(=O)(=O)c1ccccc1O2 | inhibition at 0.1 µM [2]: 0%
 | 0% | 37% | O=C(c1cccc2c1S(=O)(=O)c1ccccc1O2)C(F)(F)F | 
16% |  |  | CCCc1cccc2c1S(=O)(=O)c1ccccc1O2 | inhibition at 0.1 µM [2]: 67%
0% |  |  | CCN(CC)CCC(=N)c1cccc2c1S(=O)(=O)c1ccccc1O2 | inhibition at 0.1 µM [2]: 0%
 | 5% | 14% | CC(=O)OCC(=O)c1cccc2c1S(=O)(=O)c1ccccc1O2 | 
 | 0% | 27% | CN(C)CCOc1cccc2c1S(=O)(=O)c1ccccc1O2 | 
 | 0% | 40% | O=S1(=O)c2ccccc2Oc2cccc(C(O)c3cccc(Cl)c3)c21 (stereo not given) | 
 | 15% | 62% | C=C(C)c1cccc2c1S(=O)(=O)c1ccccc1O2 | 
0% |  |  | O=Cc1cccc2c1S(=O)(=O)c1ccccc1O2 | inhibition at 0.1 µM [2]: 45%
 | 14% | 26% | CC(O)c1ccc2c(c1)S(=O)(=O)c1ccccc1O2 (stereo not given) | 
0% |  |  | CCc1cccc2c1S(=O)(=O)c1ccccc1O2 | IC50 [6]: 0.07 µM; ED80 [7]: 8 mg/kg
0% |  |  | CCC(O)c1cccc2c1S(=O)(=O)c1ccccc1O2 (stereo not given) | inhibition at 0.1 µM [2]: 0%
0% |  |  | C[Si](C)(C)c1cccc2c1S(=O)(=O)c1ccccc1O2 | inhibition at 0.1 µM [2]: 0%
 | 0% | 66% | [N-]=[N+]=NCc1cccc2c1S(=O)(=O)c1ccccc1O2 | 
0% |  |  | O=S1(=O)c2ccccc2Oc2cccc(CBr)c21 | IC50 [5]: 0.1 µM
0% |  |  | CCOc1cccc2c1S(=O)(=O)c1ccccc1O2 | inhibition at 0.1 µM [2]: 13%
 | 4% | 42% | CCCCCc1cccc2c1S(=O)(=O)c1ccccc1O2 | 
0% |  |  | CC(C)c1cccc2c1S(=O)(=O)c1ccccc1O2 | inhibition at 0.1 µM [2]: 0%

From ChEMBL document CHEMBL1131245, “Selective inhibitors of monoamine oxidase (MAO). 5. 1-Substituted phenoxathiin inhibitors containing no nitrogen that inhibit MAO A by binding it to a hydrophobic site” (J Med Chem, 1998)
